Assay results of several laboratories.
Each line is one published result; the experiments were not run side by side.
Read-out: cell growth or viability

Structure (SMILES) | cell line | assay | setting | quantity | value
COC(=O)c1c(C)ncn1CC(c1c[nH]c2ccccc12)c1c[nH]c2ccccc12 | human Fibroblast | MTS | 20 µM, 24 h | inhibition | 12%
CC(C)Nc1ccnc(Nc2cccc(-c3nccs3)c2)n1 | MV4-11 | ATP luminescence | 72 h | EC50 | 9.46 µM
CCCCCCCCCCCCCCCCOP(=O)([O-])OCC[N+](C)(C)C | human Fibroblast | MTS | 20 µM, 24 h | inhibition | 46.2%
COC(C)(C)CCC[C@](C)(O)[C@H]1CC[C@]2(C)[C@@H]1[C@H](O)C[C@@H]1[C@@]3(C)CC[C@H](O)C(C)(C)[C@@H]3CC[C@]12C | BEAS-2B | MTT | 72 h | IC80 | > 100 µM
C[C@H](Nc1ccnc(Nc2cccc(-c3cccnc3)c2)n1)C(=O)O | MV4-11 | ATP luminescence | 72 h | EC50 | > 8 µM
CC(C)(CO)Cn1nc(-c2ccc3nc(OC4CC4)ccc3c2)c2c(N)ncnc21 | CRL8155 | – | – | GI50 | > 10 µM
COc1ccc(-c2ccc(-c3ccc(C(=N)N)nc3)s2)cc1Cl | LOX IMVI | SRB | – | GI50 | 1.87 µM
c1ccc(-c2cccc(Nc3nccc(NC4CCCCC4)n3)c2)cc1 | MV4-11 | ATP luminescence | 72 h | EC50 | > 4 µM
CCN(CC)CCOC(=O)C1(c2ccc([N+](=O)[O-])cc2)CCCC1 | HN-6 | – | 72 h | IC50 | > 20 µM
CC(C)(CO)Cn1nc(-c2ccc3nc(OCC(F)(F)F)ccc3c2)c2c(N)ncnc21 | CRL8155 | – | – | GI50 | > 10 µM
CC(C)=CCC[C@](C)(O)[C@H]1CC[C@]2(C)[C@@H]1[C@H](O)C[C@@H]1[C@@]3(C)CC[C@H](O[C@@H]4O[C@H](CO)[C@@H](O)[C@H](O)[C@H]4O[C@@H]4O[C@H](CO)[C@@H](O)[C@H](O)[C@H]4O)C(C)(C)[C@@H]3CC[C@]12C | BEAS-2B | MTT | 72 h | IC20 | > 100 µM
CC[C@H](C)Nc1ccnc(Nc2cccc(-c3cccnc3)c2)n1 | MV4-11 | ATP luminescence | 72 h | EC50 | 0.065 µM
COc1ccc(-c2ccc(-c3ccc(C(=N)N)nc3)s2)cc1 | LOX IMVI | SRB | – | GI50 | 1.88 µM
CC(C)Nc1ccnc(Nc2cccc(-c3ccncc3)c2)n1 | MV4-11 | ATP luminescence | 72 h | EC50 | > 15 µM
CC1(C)C(=O)NC2=C1C(=O)C(=O)c1ccccc12 | HN-6 | – | 72 h | IC50 | > 20 µM
Cc1cc2c(cc1N1C(=O)c3cccc4c(CCCO)ccc(c34)C1=O)n(C)c(=O)n2C (racemic) | 769-P | resazurin | – | GI50 | 3.21 µM
CCOC(=O)c1c(C)ncn1CC(c1cn(C)c2ccc([N+](=O)[O-])cc12)c1cn(C)c2ccc([N+](=O)[O-])cc12 | human Fibroblast | MTS | 20 µM, 24 h | inhibition | 21.1%
Fc1ccc(Nc2nccc(NC3CCCCC3)n2)cc1 | MV4-11 | ATP luminescence | 72 h | EC50 | > 3 µM
